Among the data in ChEMBL document CHEMBL4261600 (Eur J Med Chem, 2018) are GI50 and IC50 values, retold here.

The structures appear in SMILES notation.

For test [1], the system named is MV4-11. As to the kind of experiment: Antiproliferative activity against human MV4-11 cells after 72 hrs by Celltiter-Glo assay. The format is functional. Conditions: MV4-11, 72 h. The procedure, abridged:
(§1)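 Cells seeded at 3000/well in 96-well plates, exposed to serially diluted compound for 72 h at 37 °C, 5% CO2. Viability read by CellTiter-Glo luminescence and normalized to DMSO control. GI50 derived from curve fit, mean of three independent measurements. Culture media: DMEM/10% FBS for adherent lines; IMDM for MV4-11 and MEC-1/2; RPMI 1640 for suspension lines and CHL.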

Test [2] in a line: Antiproliferative activity against Chinese hamster CHL cells after 72 hrs by Celltiter-Glo assay. The conditions noted are these: Cricetulus griseus. On the technique in general: ATP-based viability assays read luminescence as a measure of living cells.
Test [3] in a line: Antiproliferative activity against human MEC1 cells after 72 hrs by Celltiter-Glo assay. It is filed as functional. The conditions noted are these: MEC1, 72 h. The procedure, abridged:
as §1

In test [4] the target is CDK9/Cyclin K (Homo sapiens, UniProt P50750). As to the kind of experiment: Inhibition of CDK9/Cyclin K (unknown origin) using PDKtide as substrate incubated at 37 degreeC for 1 hr followed by incubation at room temperature for 5 mins by ADP-Glo reagent based luminescence assay. The format is protein-complex assay. (In ADP-Glo the light output rises with the ADP produced.)

One may read the GI50 as the concentration at which growth is held to half of that of the control. A lower GI50 goes with more potent growth inhibition. As a reminder, the IC50 is the point on the concentration scale where inhibition reaches its midpoint.

CDK9/Cyclin K, sequence (P50750 whole entry): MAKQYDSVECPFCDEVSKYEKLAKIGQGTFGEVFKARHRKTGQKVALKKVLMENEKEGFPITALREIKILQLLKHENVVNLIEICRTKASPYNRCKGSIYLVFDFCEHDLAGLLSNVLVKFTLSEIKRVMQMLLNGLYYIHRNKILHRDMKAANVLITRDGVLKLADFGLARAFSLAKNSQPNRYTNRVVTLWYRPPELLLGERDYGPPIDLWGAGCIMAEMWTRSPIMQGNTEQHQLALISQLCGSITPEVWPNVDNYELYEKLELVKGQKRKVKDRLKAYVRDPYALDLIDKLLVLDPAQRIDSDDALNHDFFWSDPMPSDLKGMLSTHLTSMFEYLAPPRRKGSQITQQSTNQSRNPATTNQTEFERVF
CDK9/Cyclin K, sequence (O75909 whole entry, further chain): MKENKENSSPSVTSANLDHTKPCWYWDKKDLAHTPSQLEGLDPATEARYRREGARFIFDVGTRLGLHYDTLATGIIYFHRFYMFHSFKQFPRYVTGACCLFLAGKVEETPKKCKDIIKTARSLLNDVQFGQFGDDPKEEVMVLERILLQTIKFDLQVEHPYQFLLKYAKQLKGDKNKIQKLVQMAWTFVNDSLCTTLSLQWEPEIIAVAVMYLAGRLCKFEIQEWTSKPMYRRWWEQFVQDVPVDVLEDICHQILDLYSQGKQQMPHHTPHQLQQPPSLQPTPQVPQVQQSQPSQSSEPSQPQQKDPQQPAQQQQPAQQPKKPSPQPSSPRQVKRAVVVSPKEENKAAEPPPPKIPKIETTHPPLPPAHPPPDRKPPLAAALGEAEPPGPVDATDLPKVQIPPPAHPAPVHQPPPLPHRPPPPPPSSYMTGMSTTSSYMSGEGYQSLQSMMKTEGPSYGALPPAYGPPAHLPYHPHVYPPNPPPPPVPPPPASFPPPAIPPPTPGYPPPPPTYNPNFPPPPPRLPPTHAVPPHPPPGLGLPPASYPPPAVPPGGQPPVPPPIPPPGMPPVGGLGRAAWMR

With `O=C(N[C@H]1CC[C@H](Nc2cc(-c3csc(NCC4CCOCC4)n3)c(Cl)cn2)CC1)C1CC1`, the GI50 in test [1], in test [2] and in test [3] was above 10000 nM in each case. For the same compound, in test [4], inhibition was half-maximal at 150 nM (IC50).
Turning to `COCCN[C@H]1CC[C@H](Nc2cc(-c3csc(NCC4C5CC6CC(C5)CC4C6)n3)c(Cl)cn2)CC1` (some centres undefined), the GI50 in test [1] was determined as 3460 nM; in test [2] it was 2040 nM; in test [3], 6310 nM. Further, in test [4], the midpoint of inhibition, the IC50, lay at 94 nM.
For the compound `COCCN[C@H]1CC[C@H](Nc2cc(-c3csc(NCC4CCCC4)n3)c(Cl)cn2)CC1`, the GI50 was 2160 nM in test [1], above 10000 nM in test [2] and 2940 nM in test [3]. The compound also yielded an IC50 in test [4] of 80 nM.
In the same order, the values of `COCCN[C@H]1CC[C@H](Nc2cc(-c3csc(NCC4CCOCC4)n3)ccn2)CC1` are 910 nM, 1200 nM, 2500 nM and 114 nM.
In the same order, the values of `COC[C@@H](C)N[C@H]1CC[C@H](Nc2cc(-c3csc(NCC4(C#N)CCOCC4)n3)c(Cl)cn2)CC1` [TAMBICICLIB] are 14 nM, 1100 nM, 47 nM and 9 nM.
For the compound `COCCN[C@H]1CC[C@H](Nc2cc(-c3csc(NCC4CCOC4)n3)c(Cl)cn2)CC1` (some centres undefined), the GI50 in test [1] was 493 nM; in test [2], above 10000 nM; in test [3] it was 883 nM. The same compound yielded an IC50 in test [4] of 90 nM.
In the case of `COCCN[C@H]1CC[C@H](Oc2cc(-c3csc(NCC4CCOCC4)n3)c(Cl)cn2)CC1`, the values for the GI50 in test [1], in test [2] and in test [3] were 7700 nM, above 10000 nM and above 10000 nM, respectively. Moreover, 1670 nM corresponded to half-maximal inhibition in test [4] (IC50).
Turning to `COCCN[C@H]1CC[C@H](Nc2cc(-c3csc(NCC4CCCCC4)n3)c(Cl)cn2)CC1`, the values for the GI50 in test [1], in test [2] and in test [3] were 820 nM, 8000 nM and 850 nM, respectively. Besides, in test [4], inhibition was half-maximal at 27 nM (IC50).
In the same order, the values of `COCCCN[C@H]1CC[C@H](Nc2cc(-c3csc(NCC4CCOCC4)n3)c(Cl)cn2)CC1` are 1090 nM, 2030 nM, 2610 nM and 12 nM.
In the same order, the values of `COCCN[C@H]1CC[C@H](Nc2cc(-c3csc(OCC4CCOCC4)n3)c(Cl)cn2)CC1` are 570 nM, 3300 nM, 1400 nM and 28 nM.
Consider `COC[C@H](C)N[C@H]1CC[C@H](Nc2cc(-c3csc(NCC4CCOCC4)n3)c(Cl)cn2)CC1`, for which the GI50 in test [1] amounted to 440 nM; in test [2], 3600 nM; in test [3], 1300 nM. This compound also gave an IC50 in test [4] above 10000 nM.
In the same order, the values of `COCCN[C@H]1CC[C@H](Nc2cc(-c3csc(NCC(F)(F)F)n3)c(Cl)cn2)CC1` are 752 nM, 877 nM, 1100 nM and 17 nM.
With `Clc1cnc(Nc2ccccc2)cc1-c1csc(NCC2CCOCC2)n1`, the GI50 in test [1], in test [2] and in test [3] was above 10000 nM in each case. For the same compound, in test [4], inhibition was half-maximal at 238 nM (IC50).
For `COC[C@@H](C)N[C@H]1CC[C@H](Nc2cc(-c3csc(NCC4CCOCC4)n3)c(Cl)cn2)CC1`, the GI50 in test [1] was determined as 140 nM; in test [2], 1100 nM; in test [3], 310 nM. In test [4], this compound yielded an IC50 of 733 nM.
In the same order, the values of `COCCN[C@H]1CC[C@H](Nc2cc(-c3csc(NCc4ccc(F)cc4)n3)c(Cl)cn2)CC1` are 880 nM, 1100 nM, 450 nM and 2 nM.
In the same order, the values of `CCOCCN[C@H]1CC[C@H](Nc2cc(-c3csc(NCC4CCOCC4)n3)c(Cl)cn2)CC1` are 497 nM, 2820 nM, 634 nM and 51 nM.
In the same order, the values of `COCCN[C@H]1CC[C@H](Nc2cc(-c3csc(NCC4CCOCC4)n3)c(C)cn2)CC1` are 1620 nM, 5010 nM, 3560 nM and 253 nM.
Consider `COCCN[C@H]1CC[C@H](Nc2cc(-c3csc(NCC4CCC4)n3)c(Cl)cn2)CC1`, for which the GI50 is above 10000 nM in test [1], 1290 nM in test [2] and 2260 nM in test [3]. Also, in test [4], half-maximal inhibition (IC50) required 107 nM.
On to `CNc1nc(-c2cc(N[C@H]3CC[C@H](NCCOC)CC3)ncc2Cl)cs1`, for which the GI50 in test [1] stood at 530 nM; in test [2], 1900 nM; in test [3], 1400 nM. This compound showed an IC50 in test [4] of 101 nM.
As for `N[C@H]1CC[C@H](CNc2cc(-c3csc(NCC4CCOCC4)n3)c(Cl)cn2)CC1`, the concentration for 50% growth inhibition (GI50) in test [1] is 1900 nM; in test [2] it was 3900 nM; in test [3], above 10000 nM. Also, in test [4], 84 nM corresponded to half-maximal inhibition (IC50).
With `COCCN[C@H]1CC[C@H](Nc2cc(-c3csc(NCC4CCOCC4)n3)c(Cl)cn2)CC1`, the GI50 in test [1] amounted to 170 nM; in test [2], 534 nM; in test [3] it was 1240 nM. In addition, the IC50 in test [4] is 2 nM.
`Fc1cc(-c2csc(NCC3CCOCC3)n2)c(Cl)cn1`: the GI50 in test [1], in test [2] and in test [3] was above 10000 nM each time. In test [4], this compound registered an IC50 of 557 nM.
In the case of `COC[C@H](C)N[C@H]1CC[C@H](Nc2cc(-c3csc(NCC4(C#N)CCOCC4)n3)c(Cl)cn2)CC1`, the figures for the GI50 in test [1], in test [2] and in test [3] were 121 nM, 1250 nM and 537 nM, respectively. In addition, in test [4], the IC50 is 10 nM.
As to `COCCN[C@H]1CC[C@H](Nc2cc(-c3csc(SCC4CCOCC4)n3)c(Cl)cn2)CC1`, the GI50 amounted to 340 nM in test [1], 5600 nM in test [2] and 800 nM in test [3]. Moreover, in test [4], the IC50 was found to be 14 nM.
In the same order, the values of `COCCN[C@H]1CC[C@H](Nc2cc(-c3csc(NCc4ccccc4)n3)c(Cl)cn2)CC1` are 330 nM, 1000 nM, 470 nM and 14 nM.
For `CC(=O)N[C@H]1CC[C@H](Nc2cc(-c3csc(NCC4CCOCC4)n3)c(Cl)cn2)CC1`, the GI50 in test [1] is 3600 nM; in test [2], above 10000 nM; in test [3], above 10000 nM. Further, inhibition in test [4] was half-maximal at 101 nM (IC50).
With `COCCN[C@H]1CC[C@H](Nc2cc(-c3csc(NCC4CC4)n3)c(Cl)cn2)CC1`, the figures for the GI50 in test [1], in test [2] and in test [3] were 740 nM, 1400 nM and 890 nM, respectively. For the same compound, in test [4], the IC50 is 96 nM.
On to `O=C(Nc1cc(-c2csc(NCC3CCOCC3)n2)c(Cl)cn1)c1ccc(F)cc1`, for which the GI50 in test [1] is 550 nM; in test [2], 930 nM; in test [3] it was 3600 nM. Also, inhibition in test [4] was half-maximal at 2300 nM (IC50).
In the case of `COCC(=O)N[C@H]1CC[C@H](Nc2cc(-c3csc(NCC4CCOCC4)n3)c(Cl)cn2)CC1`, the GI50 in test [1], in test [2] and in test [3] was above 10000 nM in each case. In test [4], this compound returned a 50% inhibitory concentration (IC50) of 1890 nM.
For the compound `CC(C)(C)OC(=O)Nc1nc(-c2cc(F)ncc2Cl)cs1`, the GI50 in test [1], in test [2] and in test [3] was above 10000 nM in each case. Further, in test [4], the IC50 is above 10000 nM.
Consider `COCCNc1cc(-c2csc(NCC3CCOCC3)n2)c(Cl)cn1`, for which the GI50 in test [1], in test [2] and in test [3] was above 10000 nM throughout. The compound further gave an IC50 in test [4] of 1040 nM.
